Bioassay records from PubChem.
FLuc inhib CS: counter-screen for luciferase assay inhibitors: firefly luciferase inhibition. ATPLite firefly luciferase biochemical luminescence, 10 min. P08659. inhibition, % at 10 µM. 200,000 tested, 1.5% active;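 active means inhibition above about 50% when tested at 10 µM, limit read from the data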
Target sequence (P08659 whole entry, looked up): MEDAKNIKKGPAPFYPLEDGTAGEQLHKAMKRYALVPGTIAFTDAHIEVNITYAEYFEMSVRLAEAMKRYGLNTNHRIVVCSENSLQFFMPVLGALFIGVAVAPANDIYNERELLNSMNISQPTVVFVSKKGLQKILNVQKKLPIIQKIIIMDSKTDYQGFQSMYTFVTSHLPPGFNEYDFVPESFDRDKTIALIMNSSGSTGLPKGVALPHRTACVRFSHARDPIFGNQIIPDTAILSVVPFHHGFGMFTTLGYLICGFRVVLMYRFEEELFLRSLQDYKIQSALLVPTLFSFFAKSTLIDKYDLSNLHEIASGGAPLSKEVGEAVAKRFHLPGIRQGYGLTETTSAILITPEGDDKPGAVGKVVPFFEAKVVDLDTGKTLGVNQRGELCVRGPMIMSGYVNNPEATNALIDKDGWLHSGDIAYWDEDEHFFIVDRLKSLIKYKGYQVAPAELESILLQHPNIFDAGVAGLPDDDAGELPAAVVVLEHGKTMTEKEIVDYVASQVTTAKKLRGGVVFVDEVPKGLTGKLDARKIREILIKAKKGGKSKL
NF-kB neuron act: raises NF-kB expression in human neuronal cells; 190,000 tested, 1.6% active; NF-kB reporter expression; stronger effect = higher value; AID 1239; fold change at 12.5 µM; in the data active means fold change above about 3.3
APP 5'UTR act: activates APP 5'UTR luciferase reporter | SH-SY5Y APP 5'UTR luciferase reporter, luminescence; zero percent = DMSO vehicle wells | activation, % at 2 µM | 190,000 tested, 1% active;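 active means activation above a set limit, based on mean plus 3 SD of controls, cut at about 140% in these data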
STAT1 act: increases IFN-gamma driven STAT1 reporter signal; 200,000 tested, 2.6% active; AID 932; NIH 3T3 STAT1-luciferase reporter, luminescence; 100% = IFN-gamma alone, no compound; activation (% of control), % at 5.5 µM;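 active means activation above the screen-wide mean activation plus 3 SD, cut at about 130% in these data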;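 further: raw ratio to IFN-gamma control signal so 100% means no change and 0% no light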
FLuc stim CS: firefly luciferase counter-screen for stimulation assays | 200,000 tested, under 10 active | activation factor at 10 µM | ATPlite luciferase biochemical, luminescence, 10 min; 0 = ATP-free wells, 1 = DMSO control | P08659;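 active means luciferase activation factor, scaled between plate controls, of at least 2 with compound at 10 µM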
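Assay system – cell-free luciferase reagent · Medium – PBS-based ATP solution · Dosing – test compounds dosed from 2 mM stocks in 100% DMSO · Timing – 10 min, room temperature · Technique – light output (luminescence) · Measure – luminescence gain marking luciferase activators · Controls – No-ATP low control, compound-free enzyme-plus-ATP high control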
The depositor's hits bear a star. A selection: hits, their analogues and other compounds. The true share with any hit is near 4.3%.

For Cn1c(=O)c2ncn(CC(=O)NCCOCc3ccccc3Cl)c2n(C)c1=O the results were FLuc inhib CS -2.9, NF-kB neuron act 1.4, APP 5'UTR act 4.2, STAT1 act 99.1 and FLuc stim CS 1.
For O=C(Nc1nc2ccccc2[nH]1)c1ccccc1[N+](=O)[O-] the results were FLuc inhib CS 12.1, NF-kB neuron act 2.16, APP 5'UTR act 17.3, STAT1 act 136.3* and FLuc stim CS 0.9.
Screening CCC1(C)Cc2nc3sc(C(=O)O)c(N)c3cc2CO1 (stereo unspecified) returned FLuc inhib CS -3.7, NF-kB neuron act 1.03, APP 5'UTR act -2.2, STAT1 act 104.4 and FLuc stim CS 1.
Screening CCOc1ccc(Oc2ccccc2NC(=O)CCNC(C)=O)cc1 returned FLuc inhib CS -1.2, NF-kB neuron act 1.89, APP 5'UTR act 31.8, STAT1 act 91.0 and FLuc stim CS 1.
Screening Cc1nc(-c2ccccc2)sc1C(N)=O returned FLuc inhib CS 2.2, NF-kB neuron act 1.22, APP 5'UTR act 16.9, STAT1 act 101.0 and FLuc stim CS 1.
`Cc1[nH]c2ccccc2c1C(=O)C(=O)NCc1ccco1` gave FLuc inhib CS -5.7, NF-kB neuron act 1.18, APP 5'UTR act 3.9, STAT1 act 93.5 and FLuc stim CS 1.1.
`C=CCNC(=S)N/N=C/c1ccc(C(F)(F)F)cc1` gave FLuc inhib CS 51.7*, NF-kB neuron act 1.09, APP 5'UTR act -0.6, STAT1 act 96.9 and FLuc stim CS 0.5.
COc1ccc(NC(=O)c2ccccc2F)cc1Cl was read as FLuc inhib CS 38.1, NF-kB neuron act 4.32*, APP 5'UTR act 120.4, STAT1 act 118.9 and FLuc stim CS 0.6.
For Cc1nnc(NC(=O)c2csc3c2CCCC3)s1 the results were FLuc inhib CS 2.6, NF-kB neuron act 1.31, APP 5'UTR act 21.4, STAT1 act 84.5 and FLuc stim CS 1.
For Cc1cccc(Nc2nnc(SCC(=O)Nc3ccc(C(=O)O)cc3)s2)c1 the results were FLuc inhib CS 67.5*, NF-kB neuron act 1.2, APP 5'UTR act -12.9, STAT1 act 95.8 and FLuc stim CS 0.3.
CCC(Sc1nc(N)c(NC(=O)c2ccc(OC)cc2)c(=O)[nH]1)C(=O)O (stereo unspecified) was read as FLuc inhib CS -6.2, NF-kB neuron act 1.15, APP 5'UTR act -0.4, STAT1 act 101.8 and FLuc stim CS 1.1.
For O=C(Nc1nc(-c2ccc(-c3ccccc3)cc2)cs1)c1cc([N+](=O)[O-])ccc1N1CCOCC1 the results were FLuc inhib CS -4.5, NF-kB neuron act 1.1, APP 5'UTR act 14.6, STAT1 act 106.6 and FLuc stim CS 1.
`CC(=O)c1cccc(NC(=O)c2csc3c2CCCCC3)c1` gave FLuc inhib CS 5.2, NF-kB neuron act 1.15, APP 5'UTR act -20.1, STAT1 act 115.8 and FLuc stim CS 0.9.
`O=C(Nc1ccc(-c2nc3cccnc3s2)cc1)c1ccc(Br)o1` gave FLuc inhib CS 3.3, NF-kB neuron act 2.28, APP 5'UTR act 32.9, STAT1 act 131.4* and FLuc stim CS 1.
Screening CCCNC(=O)c1noc2c1CCc1ccccc1-2 returned FLuc inhib CS 35.1, NF-kB neuron act 2.04, APP 5'UTR act 28.0, STAT1 act 119.2 and FLuc stim CS 0.6.
For O=C(CSC(=S)N1CCSCC1)c1ccc(Cl)cc1 the results were FLuc inhib CS 31.3, NF-kB neuron act 5.15*, APP 5'UTR act 151.3*, STAT1 act 129.2* and FLuc stim CS 0.7.
Screening CCOc1c2ccc(C(=O)NCCc3cccs3)cc2nn1CC returned FLuc inhib CS 18.9, NF-kB neuron act 3.04, APP 5'UTR act 81.0, STAT1 act 143.9* and FLuc stim CS 0.8.
`CC(C)(C)C(=O)c1sc(Nc2ccccc2)nc1N` gave FLuc inhib CS 36.7, NF-kB neuron act 3.84*, APP 5'UTR act 64.5, STAT1 act 149.5* and FLuc stim CS 0.6.
`COc1ccc(OCC(=O)Nc2nc3ccccc3[nH]2)cc1` gave FLuc inhib CS 67.8*, NF-kB neuron act 2.21, APP 5'UTR act 49.6, STAT1 act 106.3 and FLuc stim CS 0.3.
For CCOc1ccc2[nH]cc(C(=O)NCCCN3CCOCC3)c(=O)c2c1 the results were FLuc inhib CS -8.9, NF-kB neuron act 1.15, APP 5'UTR act 0.8, STAT1 act 98.2 and FLuc stim CS 1.1.
